Tests used:
Type in all cases: cell-based
S37 [1] = assay: Inhibition of A-type amino acid transporter-mediated [3H]-L-histidine uptake in mouse S37 cells assessed as residual activity at 5 mM after 2 mins by liquid scintillation counting analysis relative to control
S37 [2] = assay: Inhibition of L-type amino acid transporter-mediated [3H]-L-histidine uptake in mouse S37 cells assessed as residual activity at 5 mM after 2 mins by liquid scintillation counting analysis relative to control
S37 [3] = assay: Inhibition of A-type amino acid transporter-mediated [3H]-L-histidine uptake in mouse S37 cells assessed as residual activity after 2 mins by liquid scintillation counting analysis relative to control
How it was run: (§1)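 S37 ascites tumor cells were harvested 6-8 days after transplanting about 0.3 mL of a 1:10 packed-cell suspension. Cells were washed three times in modified Krebs-Ringer phosphate buffer, resuspended, and incubated with [3H]-L-histidine at 10 mM (A system) for 2 min at 20 °C. Uptake was stopped in chilled buffer, and cells were spun, rinsed and weighed wet. Pellets were lysed in 95% EtOH and counted by scintillation. Results are % of control, with duplicate runs on triplicate samples.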

S37 [4] = assay: Inhibition of L-type amino acid transporter-mediated [3H]-L-histidine uptake in mouse S37 cells assessed as residual activity after 2 mins by liquid scintillation counting analysis relative to control
How it was run: (§2)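 Mouse-passaged S37 ascites cells were collected 6-8 days post-transplant, washed three times and resuspended in modified Krebs-Ringer phosphate buffer. L-system uptake used [3H]-L-histidine at 0.1 mM for 2 min at 20 °C. Incubation ended on pouring into chilled buffer, followed by three centrifugations to remove entrained label. Pellet wet weight was recorded, the EtOH lysate was scintillation-counted, and results are % of control, averaging duplicate runs on triplicate samples.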

S37 [5] = assay: Inhibition of A-type amino acid transporter-mediated [3H]-L-histidine uptake in mouse S37 cells assessed as residual activity at 10 mM after 2 mins by liquid scintillation counting analysis relative to control; how it was run: as §1
S37 [6] = assay: Inhibition of L-type amino acid transporter-mediated [3H]-L-histidine uptake in mouse S37 cells assessed as residual activity at 10 mM after 2 mins by liquid scintillation counting analysis relative to control; how it was run: as §2

SMILES	Activity (S37 [1]) [%]	Activity (S37 [2]) [%]	Activity (S37 [5]) [%]	Activity (S37 [6]) [%]	also measured
CSCC[C@H](N)C(=O)O	68	11			
O=C(O)[C@@H]1CSCN1	74	72			
NC1(C(=O)O)CCSCC1					Activity (S37 [3]): 81%; Activity (S37 [4]): 31%
N[C@@H](CSCCSC[C@H](N)C(=O)O)C(=O)O	70	52			
O=C(O)[C@@H]1CSCCN1	73	51			
CC1(C)N[C@H](C(=O)O)CS1	68	45			
NC(CCS)C(=O)O (racemic)			55	6	
O=C(O)C1CCSCN1 (racemic)			85	90	
CC1N[C@H](C(=O)O)CS1 (stereo partly specified)	72	70			
CCSCC[C@H](N)C(=O)O	63	11			
NC1CCSC1=O (stereo unspecified)			119	96	
O=C(O)C1NCCS1 (racemic)			58	63	
N[C@@H](CS)C(=O)O	51	16			
